Data from ChEMBL document CHEMBL4190234, “Design, synthesis and anticancer activity of new monastrol analogues bearing 1,3,4-oxadiazole moiety” (Eur J Med Chem, 2017).

What was measured:
Type in all cases: functional
RPMI-8226 = experiment: Growth inhibition of human RPMI8226 cells at 10 uM incubated for 48 hrs by sulforhodamine B assay relative to control; conditions: RPMI-8226, 48 h, read-out: GI
Method in brief: (§1)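 Single-dose screen at 10 μM final: cells in RPMI 1640, 5% FBS, 2 mM L-glutamine, plated 5,000–40,000/well, preincubated 24 h at 37°C, 5% CO2; drug 48 h; adherent cells fixed with 10% TCA, suspension cells with 16% TCA; SRB stain, absorbance 515 nm; percentage growth versus untreated control, with time-zero plates.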

A549 = experiment: Growth inhibition of human A549/ATCC cells at 10 uM incubated for 48 hrs by sulforhodamine B assay relative to control; conditions: A549, 48 h, read-out: GI; method in brief: as §1
EKVX = experiment: Growth inhibition of human EKVX cells at 10 uM incubated for 48 hrs by sulforhodamine B assay relative to control; conditions: read-out: GI; method in brief: as §1
HOP-62 = experiment: Growth inhibition of human HOP62 cells at 10 uM incubated for 48 hrs by sulforhodamine B assay relative to control; conditions: HOP-62, 48 h, read-out: GI; method in brief: as §1
NCI-H23 = experiment: Growth inhibition of human NCI-H23 cells at 10 uM incubated for 48 hrs by sulforhodamine B assay relative to control; conditions: NCI-H23, 48 h, read-out: GI; method in brief: as §1
NCI-H460 = experiment: Growth inhibition of human NCI-H460 cells at 10 uM incubated for 48 hrs by sulforhodamine B assay relative to control; conditions: NCI-H460, 48 h, read-out: GI; method in brief: as §1
NCI-H522 = experiment: Growth inhibition of human NCI-H522 cells at 10 uM incubated for 48 hrs by sulforhodamine B assay relative to control; conditions: NCI-H522, 48 h, read-out: GI; method in brief: as §1
COLO 205 = experiment: Growth inhibition of human COLO205 cells at 10 uM incubated for 48 hrs by sulforhodamine B assay relative to control; conditions: COLO 205, 48 h, read-out: GI; method in brief: as §1
HCT-116 = experiment: Growth inhibition of human HCT116 cells at 10 uM incubated for 48 hrs by sulforhodamine B assay relative to control; conditions: HCT-116, 48 h, read-out: GI; method in brief: as §1
HT-29 = experiment: Growth inhibition of human HT-29 cells at 10 uM incubated for 48 hrs by sulforhodamine B assay relative to control; conditions: HT-29, 48 h, read-out: GI; method in brief: as §1
KM12 = experiment: Growth inhibition of human KM12 cells at 10 uM incubated for 48 hrs by sulforhodamine B assay relative to control; conditions: KM12, 48 h, read-out: GI; method in brief: as §1
SW-620 = experiment: Growth inhibition of human SW620 cells at 10 uM incubated for 48 hrs by sulforhodamine B assay relative to control; conditions: SW-620, 48 h, read-out: GI
Method in brief: (§2)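 NCI single-dose screen: cells grown in RPMI 1640 with 5% FBS and 2 mM L-glutamine, plated at 5,000–40,000 cells/well and preincubated 24 h at 37 °C, 5% CO2. Compounds taken from DMSO stock and tested at final 10 µM for 48 h. Cells fixed with TCA, stained with 0.4% SRB, absorbance read at 515 nm. Percentage growth calculated against untreated controls; controls held DMSO at the same dilution.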

SNB-19 = experiment: Growth inhibition of human SNB19 cells at 10 uM incubated for 48 hrs by sulforhodamine B assay relative to control; conditions: SNB-19, 48 h, read-out: GI; method in brief: as §2
U-251 = experiment: Growth inhibition of human U251 cells at 10 uM incubated for 48 hrs by sulforhodamine B assay relative to control; conditions: U-251, 48 h, read-out: GI; method in brief: as §2
Malme-3M = experiment: Growth inhibition of human MALME-3M cells at 10 uM incubated for 48 hrs by sulforhodamine B assay relative to control; conditions: read-out: GI; method in brief: as §1
M14 = experiment: Growth inhibition of human M14 cells at 10 uM incubated for 48 hrs by sulforhodamine B assay relative to control; conditions: M14, 48 h, read-out: GI; method in brief: as §1
SK-MEL-28 = experiment: Growth inhibition of human SK-MEL-28 cells at 10 uM incubated for 48 hrs by sulforhodamine B assay relative to control; conditions: SK-MEL-28, 48 h, read-out: GI; method in brief: as §2
SK-MEL-5 = experiment: Growth inhibition of human SK-MEL-5 cells at 10 uM incubated for 48 hrs by sulforhodamine B assay relative to control; conditions: SK-MEL-5, 48 h, read-out: GI; method in brief: as §2
UACC-257 = experiment: Growth inhibition of human UACC257 cells at 10 uM incubated for 48 hrs by sulforhodamine B assay relative to control; conditions: UACC-257, 48 h, read-out: GI; method in brief: as §2
UACC-62 = experiment: Growth inhibition of human UACC62 cells at 10 uM incubated for 48 hrs by sulforhodamine B assay relative to control; conditions: UACC-62, 48 h, read-out: GI; method in brief: as §2
OVCAR-5 = experiment: Growth inhibition of human OVCAR5 cells at 10 uM incubated for 48 hrs by sulforhodamine B assay relative to control; conditions: OVCAR-5, 48 h, read-out: GI; method in brief: as §1
NCI/ADR-RES = experiment: Growth inhibition of human NCI/ADR-RES cells at 10 uM incubated for 48 hrs by sulforhodamine B assay relative to control; conditions: read-out: GI; method in brief: as §1
SK-OV-3 = experiment: Growth inhibition of human SKOV3 cells at 10 uM incubated for 48 hrs by sulforhodamine B assay relative to control; conditions: SK-OV-3, 48 h, read-out: GI; method in brief: as §2
ACHN = experiment: Growth inhibition of human ACHN cells at 10 uM incubated for 48 hrs by sulforhodamine B assay relative to control; conditions: read-out: GI; method in brief: as §1
CAKI-1 = experiment: Growth inhibition of human Caki1 cells at 10 uM incubated for 48 hrs by sulforhodamine B assay relative to control; conditions: CAKI-1, 48 h, read-out: GI; method in brief: as §1
RXF 393 = experiment: Growth inhibition of human RXF393 cells at 10 uM incubated for 48 hrs by sulforhodamine B assay relative to control; conditions: RXF 393, 48 h, read-out: GI; method in brief: as §1
SN12C = experiment: Growth inhibition of human SN12C cells at 10 uM incubated for 48 hrs by sulforhodamine B assay relative to control; conditions: read-out: GI; method in brief: as §2
TK-10 = experiment: Growth inhibition of human TK10 cells at 10 uM incubated for 48 hrs by sulforhodamine B assay relative to control; conditions: TK-10, 48 h, read-out: GI; method in brief: as §2
PC-3 = experiment: Growth inhibition of human PC3 cells at 10 uM incubated for 48 hrs by sulforhodamine B assay relative to control; conditions: PC-3, 48 h, read-out: GI; method in brief: as §1
Hs-578T = experiment: Growth inhibition of human Hs 578T cells at 10 uM incubated for 48 hrs by sulforhodamine B assay relative to control; conditions: read-out: GI; method in brief: as §1

Row | SMILES | inhibition of growth at 10 µM (A549) | inhibition of growth at 10 µM (EKVX) | inhibition of growth at 10 µM (HOP-62) | inhibition of growth at 10 µM (NCI-H23) | inhibition of growth at 10 µM (NCI-H460) | inhibition of growth at 10 µM (NCI-H522) | inhibition of growth at 10 µM (HCT-116) | inhibition of growth at 10 µM (HT-29) | inhibition of growth at 10 µM (KM12) | inhibition of growth at 10 µM (SW-620) | inhibition of growth at 10 µM (SNB-19) | inhibition of growth at 10 µM (U-251) | inhibition of growth at 10 µM (Malme-3M) | inhibition of growth at 10 µM (M14) | inhibition of growth at 10 µM (SK-MEL-5) | inhibition of growth at 10 µM (UACC-257) | inhibition of growth at 10 µM (UACC-62) | inhibition of growth at 10 µM (OVCAR-5) | inhibition of growth at 10 µM (NCI/ADR-RES) | inhibition of growth at 10 µM (SK-OV-3) | further results
1 | CCOC(=O)C1=C(C)NC(SCc2nnc(-c3ccc(Cl)cc3)o2)=NC1c1ccc(F)cc1 (stereo unspecified) | 11.7% | < 10% | < 10% | < 10% | < 10% | 17.5% | 21.7% | 10.3% | < 10% | < 10% | 11.6% | 10.1% | < 10% | < 10% | 12.5% | < 10% | 10.7% | < 10% | < 10% | < 10% | inhibition of growth at 10 µM (RPMI-8226): 25.8%; inhibition of growth at 10 µM (COLO 205): < 10%; inhibition of growth at 10 µM (SK-MEL-28): < 10%; inhibition of growth at 10 µM (ACHN): < 10%; inhibition of growth at 10 µM (CAKI-1): 17.5%; inhibition of growth at 10 µM (RXF 393): < 10%; inhibition of growth at 10 µM (SN12C): < 10%; inhibition of growth at 10 µM (TK-10): 13.9%; inhibition of growth at 10 µM (PC-3): 23.4%; inhibition of growth at 10 µM (Hs-578T): < 10%
2 | CC(=O)C1=C(C)NC(SCc2nnc(-c3ccc(Cl)cc3)o2)=NC1c1ccc(Cl)cc1 (stereo unspecified) | 21.4% | < 10% | 11.6% | < 10% | < 10% | 20.9% | 25.8% | < 10% | < 10% | < 10% | 16.6% | 14.8% | 11.6% | < 10% | < 10% | < 10% | 27.7% | < 10% | < 10% | < 10% | inhibition of growth at 10 µM (RPMI-8226): 32.9%; inhibition of growth at 10 µM (COLO 205): < 10%; inhibition of growth at 10 µM (SK-MEL-28): < 10%; inhibition of growth at 10 µM (ACHN): 13.5%; inhibition of growth at 10 µM (CAKI-1): 21.1%; inhibition of growth at 10 µM (RXF 393): < 10%; inhibition of growth at 10 µM (SN12C): 13%; inhibition of growth at 10 µM (TK-10): 13.1%; inhibition of growth at 10 µM (PC-3): 31.1%; inhibition of growth at 10 µM (Hs-578T): < 10%
3 | CC(=O)C1=C(C)NC(SCc2nnc(-c3ccc(Cl)cc3)o2)=NC1c1ccc(F)cc1 (stereo unspecified) | < 10% | < 10% | < 10% | < 10% | < 10% | 15.6% | 13.1% | < 10% | < 10% | < 10% | < 10% | < 10% | < 10% | < 10% | < 10% | < 10% | 22.6% | < 10% | < 10% | < 10% | inhibition of growth at 10 µM (RPMI-8226): 13.8%; inhibition of growth at 10 µM (COLO 205): < 10%; inhibition of growth at 10 µM (SK-MEL-28): < 10%; inhibition of growth at 10 µM (ACHN): < 10%; inhibition of growth at 10 µM (CAKI-1): 16.9%; inhibition of growth at 10 µM (RXF 393): < 10%; inhibition of growth at 10 µM (SN12C): < 10%; inhibition of growth at 10 µM (TK-10): 14.6%; inhibition of growth at 10 µM (PC-3): 18.5%; inhibition of growth at 10 µM (Hs-578T): < 10%
4 | CCOC(=O)C1=C(C)NC(SCc2nnc(-c3ccc(Cl)cc3)o2)=NC1c1ccc(Cl)cc1Cl (stereo unspecified) | 46.5% | 22.8% | 17.5% | 34% | 40.8% | 49.8% | 71.2% | 46.9% | 36.6% | 33.8% | 27.1% | 34.7% | 27.2% | 34.8% | 19.7% | 31.9% | 48.4% | 11% | 45.4% | < 10% | inhibition of growth at 10 µM (SK-MEL-28): < 10%; inhibition of growth at 10 µM (ACHN): 42.3%; inhibition of growth at 10 µM (RXF 393): 56.6%; inhibition of growth at 10 µM (SN12C): 34.6%; inhibition of growth at 10 µM (TK-10): 20.6%; inhibition of growth at 10 µM (PC-3): 54.9%; inhibition of growth at 10 µM (Hs-578T): 32.9%
5 | CC(=O)C1=C(C)NC(SCc2nnc(-c3ccc(C)cc3)o2)=NC1c1ccc(F)cc1 (stereo unspecified) | < 10% | < 10% | < 10% | < 10% | < 10% | 14.1% | < 10% | < 10% | < 10% | < 10% | < 10% | < 10% | < 10% | < 10% | < 10% | < 10% | 15.4% | 10.4% | < 10% | < 10% | inhibition of growth at 10 µM (RPMI-8226): 16.3%; inhibition of growth at 10 µM (COLO 205): < 10%; inhibition of growth at 10 µM (ACHN): < 10%; inhibition of growth at 10 µM (CAKI-1): 12%; inhibition of growth at 10 µM (RXF 393): < 10%; inhibition of growth at 10 µM (SN12C): < 10%; inhibition of growth at 10 µM (TK-10): 14.4%; inhibition of growth at 10 µM (PC-3): 14.7%; inhibition of growth at 10 µM (Hs-578T): < 10%
